Source: publication PMC5164959 (Biochemical pharmacology, 2016)
Read-outs that look alike come from different tables or passages of the source.

Tests used:
DGKα = DGKα (Rattus norvegicus, UniProt P51556); assay: Kinase assay with purified DGKα and PC:DAG:PS liposomes; format: biochemical; details: for Vmax (ATP): ATP-dependent activity; for Vmax (DAG): DAG-dependent activity; for Decrease of Vmax of purified DGKα: 0.5 mol% drug
Procedure, shortened: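 Rat FLAG-DGKα was expressed in HeLa cells by adenovirus (72 h) and purified on FLAG M2 beads. Reactions contained buffer B (MOPS pH 7.5), 1 mM CaCl2, 1 mM DTT and 4.75 mM PC:PS:DAG liposomes (5 mol% DAG), with test compound built into the liposomes at 0.5 or 2.0 mol% or added from DMSO. Reactions with [γ32P]-ATP ran 15 min at 25°C. Km and Vmax came from Michaelis-Menten non-linear regression.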

5-HT1B = 5-HT1B (Homo sapiens, UniProt P28222); assay: Radioligand competition binding assay
Chain of 5-HT1B (P28222 whole entry, species assumed): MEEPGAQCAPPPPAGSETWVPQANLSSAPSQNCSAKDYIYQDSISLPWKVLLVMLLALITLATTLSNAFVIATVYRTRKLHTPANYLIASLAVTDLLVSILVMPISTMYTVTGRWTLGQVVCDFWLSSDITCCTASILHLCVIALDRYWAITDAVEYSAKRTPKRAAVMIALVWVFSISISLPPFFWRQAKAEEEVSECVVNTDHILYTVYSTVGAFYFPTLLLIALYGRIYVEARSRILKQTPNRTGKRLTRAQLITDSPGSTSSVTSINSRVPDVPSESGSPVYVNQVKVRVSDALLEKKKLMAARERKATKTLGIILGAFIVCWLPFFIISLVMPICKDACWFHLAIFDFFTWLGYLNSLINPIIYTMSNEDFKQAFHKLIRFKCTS
Procedure, shortened: (§1)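 Run by the NIMH PDSP as radioligand competition binding assays. The primary screen used 10 μM test compound and reported mean percent inhibition of radioligand binding (n=4); above 50% counted as significant. At those receptors, IC50 values came from non-linear regression of competition binding isotherms and were converted to Ki with the Cheng-Prusoff equation.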

5-HT1D = 5-HT1D (Homo sapiens, UniProt P28221); assay: Radioligand competition binding assay
Chain of 5-HT1D (P28221 whole entry, species assumed): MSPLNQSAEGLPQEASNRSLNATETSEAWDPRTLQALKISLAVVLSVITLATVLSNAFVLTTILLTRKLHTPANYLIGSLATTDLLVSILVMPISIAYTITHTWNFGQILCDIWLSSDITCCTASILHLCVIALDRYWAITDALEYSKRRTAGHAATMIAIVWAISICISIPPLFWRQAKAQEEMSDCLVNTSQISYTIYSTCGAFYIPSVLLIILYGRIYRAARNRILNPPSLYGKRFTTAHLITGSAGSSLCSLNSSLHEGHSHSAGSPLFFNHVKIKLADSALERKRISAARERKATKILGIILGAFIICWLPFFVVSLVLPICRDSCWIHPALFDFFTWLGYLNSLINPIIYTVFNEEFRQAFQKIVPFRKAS
Procedure, shortened: as §1

5-HT2A = 5-HT2A (Homo sapiens, UniProt P28223); assay: Radioligand competition binding assay
Chain of 5-HT2A (P28223 whole entry, species assumed): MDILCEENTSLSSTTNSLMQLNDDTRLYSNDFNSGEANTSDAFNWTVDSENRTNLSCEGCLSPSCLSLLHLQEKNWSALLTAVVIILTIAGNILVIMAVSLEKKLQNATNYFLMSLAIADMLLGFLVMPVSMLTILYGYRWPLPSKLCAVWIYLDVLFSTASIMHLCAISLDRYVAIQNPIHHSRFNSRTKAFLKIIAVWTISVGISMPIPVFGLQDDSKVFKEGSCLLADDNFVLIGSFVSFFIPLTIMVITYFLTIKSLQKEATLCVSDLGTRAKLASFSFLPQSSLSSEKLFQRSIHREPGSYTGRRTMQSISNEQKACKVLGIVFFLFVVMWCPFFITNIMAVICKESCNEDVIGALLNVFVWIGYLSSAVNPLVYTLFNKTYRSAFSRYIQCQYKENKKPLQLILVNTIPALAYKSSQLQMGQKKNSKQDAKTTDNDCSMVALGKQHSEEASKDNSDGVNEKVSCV

5-HT5A = 5-HT5A (Homo sapiens, UniProt P47898); assay: Radioligand competition binding assay
Chain of 5-HT5A (P47898 whole entry, species assumed): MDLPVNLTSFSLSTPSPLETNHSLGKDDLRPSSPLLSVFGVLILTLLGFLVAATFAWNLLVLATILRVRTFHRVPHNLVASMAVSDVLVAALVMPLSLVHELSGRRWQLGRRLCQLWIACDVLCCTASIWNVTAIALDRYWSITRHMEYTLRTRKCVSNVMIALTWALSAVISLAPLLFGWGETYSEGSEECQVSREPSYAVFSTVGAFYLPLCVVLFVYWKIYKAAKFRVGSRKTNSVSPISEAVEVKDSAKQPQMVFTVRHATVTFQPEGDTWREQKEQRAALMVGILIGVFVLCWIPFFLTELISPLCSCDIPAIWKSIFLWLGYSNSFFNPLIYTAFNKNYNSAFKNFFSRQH
Procedure, shortened: as §1

DGKε = details: cited from earlier work
DGKθ = details: cited from earlier work

Chain of DGKα (P51556 whole entry): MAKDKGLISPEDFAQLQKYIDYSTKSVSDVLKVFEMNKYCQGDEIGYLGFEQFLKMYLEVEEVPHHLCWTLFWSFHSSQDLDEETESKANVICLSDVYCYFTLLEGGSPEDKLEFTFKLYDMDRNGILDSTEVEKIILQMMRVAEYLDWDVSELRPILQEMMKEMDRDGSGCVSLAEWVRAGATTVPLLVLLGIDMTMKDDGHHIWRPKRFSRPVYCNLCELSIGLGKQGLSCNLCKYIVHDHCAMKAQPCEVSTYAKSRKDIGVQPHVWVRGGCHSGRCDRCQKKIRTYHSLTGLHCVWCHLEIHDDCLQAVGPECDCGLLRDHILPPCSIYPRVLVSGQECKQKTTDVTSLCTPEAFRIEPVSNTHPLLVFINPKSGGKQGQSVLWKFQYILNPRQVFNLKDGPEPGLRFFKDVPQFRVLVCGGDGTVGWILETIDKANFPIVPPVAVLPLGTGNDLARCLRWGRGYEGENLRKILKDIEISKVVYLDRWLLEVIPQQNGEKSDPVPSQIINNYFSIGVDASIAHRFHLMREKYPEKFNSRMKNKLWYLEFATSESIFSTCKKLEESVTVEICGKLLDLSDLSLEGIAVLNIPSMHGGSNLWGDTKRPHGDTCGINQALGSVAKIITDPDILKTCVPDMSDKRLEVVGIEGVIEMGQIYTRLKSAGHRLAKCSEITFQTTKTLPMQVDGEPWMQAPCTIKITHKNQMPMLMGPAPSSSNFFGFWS

Cc1nc2sccn2c(=O)c1CCN1CCC(=C(c2ccccc2)c2ccc(F)cc2)CC1 [R59022]
Vmax (ATP) (DGKα; 0.5 mol% drug in liposomes, 5 mol% DAG): 32 ± 1 nmol/min/mg
Vmax (DAG) (DGKα; 0.5 mol% drug in liposomes, 1 mM ATP): 22 ± 1 nmol/min/mg
Decrease of Vmax of purified DGKα (DGKα; in the context of ATP): 25%
Decrease of Vmax of purified DGKα (DGKα; in the context of DAG): 40%
Vmax (ATP) (DGKα; 2.0 mol% drug in liposomes, 5 mol% DAG): 20 ± 1 ^† nmol/min/mg
Vmax (DAG) (DGKα; 2.0 mol% drug in liposomes, 1 mM ATP): 16 ± 1.5 nmol/min/mg
Km (DGKα; read-out: Km^app (ATP), 0.5 mol% drug in liposomes, 5 mol% DAG): 50 ± 10 µM
Km (DGKα; read-out: Km^app (ATP), 2.0 mol% drug in liposomes, 5 mol% DAG): 30 ± 10 µM
Km (DGKα; read-out: Km^app (DAG), 0.5 mol% drug in liposomes, 1 mM ATP): 110 ± 20 µM
Km (DGKα; read-out: Km^app (DAG), 2.0 mol% drug in liposomes, 1 mM ATP): 100 ± 20 µM
Percent Inhibition of Binding 5-HT1B (5-HT1B; 10 μM test compound, n=4): 83.5%
Ki (5-HT1B; read-out: Ki 5-HT1B, Cheng-Prusoff from best-fit IC50): 656 nM
Percent Inhibition of Binding 5-HT1D (5-HT1D; 10 μM test compound, n=4): 90.4%
Ki (5-HT1D; read-out: Ki 5-HT1D, Cheng-Prusoff from best-fit IC50): 12.3 nM
Percent Inhibition of Binding 5-HT2A (5-HT2A; 10 μM test compound, n=4): 98.2%
Ki (5-HT2A; read-out: Ki 5-HT2A, Cheng-Prusoff from best-fit IC50): 2.2 nM
Percent Inhibition of Binding 5-HT5A (5-HT5A; 10 μM test compound, n=4): 92.0%
Ki (5-HT5A; read-out: Ki 5-HT5A, Cheng-Prusoff from best-fit IC50): 18 nM
Inhibition of DGKε (DGKε): reported to inhibit
Inhibition of DGKθ (DGKθ): reported to inhibit
